The assay has as its system HCT116 (wild-type APC) cells. Briefly: Cell viability / toxicity in HCT116. The class given is cell-based. Conditions: Homo sapiens, HCT-116, read-out: IC50 (viability / growth inhibition). The method in brief: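 Dose-response toxicity assay of test compound on human HCT116 (APC wild-type) cells. Cells are kept in low-serum medium (0.2% FBS with growth factors), not fully defined medium. IC50 is the concentration that reduces cell viability by 50%.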

With `CC[C@H](C)C(=O)O[C@H]1CCC=C2C=C[C@H](C)[C@H](CC[C@@H](O)C[C@@H](O)CC(=O)O)[C@H]21` [Compactin, compactin], the IC50 is around 18.6 µM.
